The text below walks through data of ChEMBL document CHEMBL2062497, “Syntheses and in vitro evaluation of decalinvesamicol analogues as potential imaging probes for vesicular acetylcholine transporter (VAChT)” (Bioorg Med Chem, 2012).

Data set [1] addresses T1, Vesicular acetylcholine transporter (Rattus norvegicus, UniProt Q62666).
T1 sequence (Q62666 whole entry): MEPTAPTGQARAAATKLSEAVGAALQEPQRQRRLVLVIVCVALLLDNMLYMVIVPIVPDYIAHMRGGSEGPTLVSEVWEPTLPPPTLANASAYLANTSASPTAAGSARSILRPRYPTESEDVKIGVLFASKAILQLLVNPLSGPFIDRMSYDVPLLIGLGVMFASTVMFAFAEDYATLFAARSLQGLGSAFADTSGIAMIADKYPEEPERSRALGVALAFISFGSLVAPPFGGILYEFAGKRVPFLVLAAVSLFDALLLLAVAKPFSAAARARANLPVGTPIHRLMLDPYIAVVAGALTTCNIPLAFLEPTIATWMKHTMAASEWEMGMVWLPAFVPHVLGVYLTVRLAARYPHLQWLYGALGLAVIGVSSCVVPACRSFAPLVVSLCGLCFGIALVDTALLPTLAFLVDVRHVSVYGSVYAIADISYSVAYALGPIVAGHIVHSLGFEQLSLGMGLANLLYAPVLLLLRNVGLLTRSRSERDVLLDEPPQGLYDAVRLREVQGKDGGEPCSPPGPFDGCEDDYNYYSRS
Briefly: Binding affinity to VAChT in rat cerebral membrane. The class given is cell membranes.

Data set [2] in a line: Displacement of [3H]DTG from sigma2 receptor in Sprague-Dawley rat liver membrane after 90 mins by liquid scintillation counting in presence of pentazocine. The class given is cell membranes. The procedure, abridged: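 Sigma-2 assay: rat liver membranes (male Sprague-Dawley) with [3H]DTG (Kd 22.3 nM) plus pentazocine to mask sigma-1. Displacers at 1.0×10^-10–10^-5 M in 50 mM Tris-HCl pH 7.8, quadruplicate. Incubated 37 °C for 90 min, then filtered and scintillation counted. Three independent experiments; Ki via IC50/(1 + C/Kd).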
On the technique in general: In a radioligand displacement assay an active substance lowers the binding of a labelled ligand.

Data set [3] deals with Sigma non-opioid intracellular receptor 1 (Rattus norvegicus, UniProt Q9R0C9). Kind of data set: Displacement of (+)-[3H]pentazocine from sigma1 receptor in Sprague-Dawley rat cerebral membrane after 90 mins by liquid scintillation counting.
Chain of Sigma non-opioid intracellular receptor 1 (Q9R0C9 whole entry): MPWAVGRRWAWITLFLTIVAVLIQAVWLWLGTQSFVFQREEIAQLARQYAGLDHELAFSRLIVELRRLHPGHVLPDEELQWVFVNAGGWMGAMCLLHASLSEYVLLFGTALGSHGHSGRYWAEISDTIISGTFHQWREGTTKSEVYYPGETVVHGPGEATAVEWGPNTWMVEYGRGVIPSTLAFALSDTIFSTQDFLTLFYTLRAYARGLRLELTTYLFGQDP
Data set [4] addresses T1, Vesicular acetylcholine transporter. Kind of data set: Displacement of [125I]O-iodo-trans-decalinvesamicol from VAChT in Sprague-Dawley rat cerebral membrane after 1 hr by gamma counting. The procedure, abridged: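 Male Sprague-Dawley cerebral membranes were incubated with 5 nM radioiodinated tracer and each ligand at 10^-10–10^-5 M in 50 mM Tris-HCl pH 7.8, quadruplicate. Nonspecific binding was taken with excess unlabelled ligand. Incubation was 37 °C for 1 h, then ice quench, PEI-soaked filter harvest and gamma counting.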

Data set [5] shares this target. Briefly: Displacement of (-)-[3H]vesamicol from VAChT in Sprague-Dawley rat cerebral membrane after 60 mins by liquid scintillation counting in presence of DTG.
In the next data set the test system is Brain. Briefly: Drug uptake in Sprague-Dawley rat brain at 185 kBq, iv at 10 mins by gamma counting. The class given is ADME, organism-based. The note with it: in vivo. The procedure, abridged: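 Male Sprague-Dawley rats (8 weeks, 250–300 g, n = 4) got radioiodinated tracer, 185 kBq, by tail-vein injection. Sacrificed at 10 min. Whole brains were weighed and gamma counted, expressed as %ID/g.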

The nature of data set [6]: n-octanol-water partition coefficient, log P at 0.51 MBq after 5 mins by gamma counting. The class given is physicochemical. The procedure, abridged:
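Tracer (0.51 MBq) partitioned between n-octanol and 0.1 M phosphate buffer pH 7.4 (n = 4). Vortexed 5 min at room temperature, then centrifuged 10 min at 2000g. Four samples per layer were gamma counted. logP = log10(octanol/aqueous radioactivity). Three independent experiments.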

Data set [7] deals with T1, Vesicular acetylcholine transporter. Kind of data set: Binding affinity to VAChT in Sprague-Dawley rat cerebral membrane after 1 hr by gamma counting in presence of haloperidol. An outline of the steps: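 Saturation binding of [¹²⁵I]-labelled radioligand (0.1–10 nM) to cerebral membranes from male 8-week Sprague-Dawley rats (sucrose homogenate, differential centrifugation), with 100 nM haloperidol masking σ receptors. Incubated in 50 mM Tris–HCl pH 7.8 for 1 h at 37 °C, in quadruplicate. Filtered and washed, then gamma counted. Specific binding is total minus nonspecific; Kd and Bmax come from the saturation curve and Scatchard plot.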

Molecules are shown by their SMILES. pKd, pKi: −log10 of the molar value.

The term pKd denotes the negative decadic logarithm of the Kd, by convention in mol/L. As usually defined, the pKi is −log10 of the Ki, conventionally taken in molar units. Usually logP stands for a log measure of how a compound divides between an organic and an aqueous phase. Higher therefore signals a more lipophilic compound.

Take `O[C@@H]1CCCCC1N1CCC(c2ccccc2[125I])CC1` (some centres not stated): the pKd in data set [1] is 7.76.

With `OC1CCCCC1N1CCC(c2ccccc2)CC1` (configuration not stated), the pKi in data set [2] is 7.06.

For the compound `OC1C[C@@H]2CCCC[C@H]2CC1N1CCC(c2ccccc2I)CC1` (relative stereo), the pKi in data set [2] was 6.93; in data set [3], 6.62; in data set [4] it was 7.54; in data set [5], 7.69.

Take `OC1C[C@@H]2CCCC[C@H]2CC1N1CCC(c2ccccc2Br)CC1` (relative stereo): the pKi in data set [2] was 6.86; in data set [3], 6.82; in data set [4] it was 8.03; in data set [5] it was 7.86.

Take `OC1C[C@@H]2CCCC[C@H]2CC1N1CCC(c2ccccc2)CC1` (relative stereo): the pKi is 7.17 in data set [2] and 7.13 in data set [3].

As to `OC1C[C@@H]2CCCC[C@H]2CC1N1CCC(c2ccccc2[125I])CC1` (relative stereo), the Drug uptake in the data set on Brain is 0.45 % ID/g. This compound yielded a logP at 5 min in data set [6] of 2.46. The pKd in data set [7] was 8.76.

For the compound `CC(C)=CCN1CC[C@]2(C)c3cc(O)ccc3C[C@H]1[C@H]2C` [(+)-PENTAZOCINE], the pKi in data set [4] is under 5.00.

As for `Cc1ccccc1NC(=N)Nc1ccccc1C` [DITOLYLGUANIDINE], the negative logarithm of the Ki (pKi) in data set [2] is 7.50; in data set [4], 5.95.

In the case of `O=C(CCCN1CCC(O)(c2ccc(Cl)cc2)CC1)c1ccc(F)cc1` [HALOPERIDOL], the pKi in data set [2] was 7.29.

The compound `O=C(c1ccc(F)cc1)C1CCN(CCn2c(=O)[nH]c3ccccc3c2=O)CC1` [KETANSERIN] had a pKi in data set [4] of under 5.00.

Consider `NC[C@H](O)c1ccc(O)c(O)c1` [NOREPINEPHRINE], for which the pKi in data set [4] is under 5.00.

Consider `O=C(CCCN1CCC2(CC1)C(=O)NCN2c1ccccc1)c1ccc(F)cc1` [SPIPERONE], for which the pKi in data set [4] was 5.99.
